pIC50: −log10 of the molar value. Active and inactive are the calls of the source. No cut-off for these calls is given here.
What was measured:
[1] = tested on: Mus musculus; experiment: Antialzheimer activity in 5XFAD mouse assessed as number of plaques per FOV in […] cortex at 75 ppm administered as rodent chow starting from 1.5 months and measured after 5 months by immunolabeling based confocal microscopic analysis (reference value: […] to […]); type: functional; conditions: route po, time 3.5 months, 2555 h
[2] = target: Serine/threonine-protein kinase PLK2 (Homo sapiens, UniProt Q9NYY3); experiment: Inhibition of PLK2 (unknown origin)
[3] = AUC (0 to 24 hrs) in mouse plasma at 300 ppm administered as rodent chow for 14 days; type: ADME, cell-free; conditions: route po, time 14 day
[4] = tested on: Mus musculus; experiment: Effect on APP processing pathway in 5XFAD mouse assessed as PEN2 protein signal intensity in cortex at 1200 ppm administered as rodent starting from 1.5 months and measured after 7 months (reference value: 13.636 to 217.511 %); type: functional; conditions: route po, time 5.5 months, 4015 h
[5] = tested on: Mus musculus; experiment: Prevention of P2ry12 gene upregulation in 5XFAD mouse hippocampus at 1200 ppm administered as rodent chow starting from 1.5 months and measured after 7 months by Nanostring analysis; type: functional, tissue-based; conditions: route po, time 5.5 months
[6] = tested on: Mus musculus; experiment: Antialzheimer activity in 5XFAD mouse assessed as alteration in plaque morphology by measuring average plaque circularity in thalamus at 1200 ppm administered as rodent chow starting from 1.5 months and measured after 7 months by Thio-S labeling based confocal microscopic analysis (reference value: 0.257 to 0.365); type: functional; conditions: route po, time 5.5 months, 4015 h
[7] = target: Mitogen-activated protein kinase kinase kinase kinase 5 (Homo sapiens, UniProt Q9Y4K4); experiment: Inhibition of MAP4K5 (unknown origin)
[8] = target: Proto-oncogene tyrosine-protein kinase receptor Ret (Homo sapiens, UniProt P07949); experiment: Inhibition of RET (unknown origin)
[9] = target: Serine/threonine-protein kinase pim-1 (Homo sapiens, UniProt P11309); experiment: Inhibition of PIM1 (unknown origin)
[10] = Toxicity in wildtype mouse assessed as time spent in center zone at 1200 ppm administered as rodent chow for 10 to 24 weeks by Open field test (reference value: 32.4 to 76.1 sec); conditions: in vivo, po, time 10-24 weeks
[11] = target: Fibroblast growth factor receptor 3 (Homo sapiens, UniProt P22607); experiment: Inhibition of FGFR3 (unknown origin)
[12] = Toxicity in wildtype mouse assessed as number of entries to perimeter zone at 1200 ppm administered as rodent chow for 10 to 24 weeks by Open field test (reference value: 20 to 64); conditions: in vivo, po, time 10-24 weeks
[13] = AUC (0 to infinity) in dog at 45 mg/kg, po administered as single dose via gavage; type: ADME, organism-based, Canis lupus familiaris; conditions: in vivo
[14] = Effect on Cst7 gene expression in wild type mouse hippocampus at 1200 ppm administered as rodent chow starting from 1.5 months and measured after 7 months by RNA-Seq analysis (reference value: 0.079 to 0.447 RPKM); type: functional; conditions: route po, time 5.5 months, 4015 h
[15] = Effect on Spi1 gene expression in wild type mouse hippocampus at 1200 ppm administered as rodent chow starting from 1.5 months and measured after 7 months by RNA-Seq analysis (reference value: 1.111 to 1.682 RPKM); type: functional; conditions: route po, time 5.5 months, 4015 h
[16] = target: Receptor-type tyrosine-protein kinase FLT3 (Homo sapiens, UniProt P36888); experiment: Inhibition of FLT3 (unknown origin) in presence of ATP by enzymatic assay
[17] = tested on: Mus musculus; experiment: Effect on circulating leukocytes in wildtype mouse assessed as percentage of CD45+/PI- cells expressing CD11c at 1200 ppm administered as rodent chow for 10 to 24 weeks (reference value: 4.18 to 10.2 %); type: functional; conditions: route po, time 10-24 weeks
[18] = tested on: Mus musculus; experiment: Antialzheimer activity in 5XFAD mouse assessed as percent change in claudin-5 intensity of Thio-S negative thalamus at 1200 ppm administered as rodent chow starting from 1.5 months and measured after 4 months by immunolabeling analysis relative to control; type: functional; conditions: route po, time 2.5 months, 1825 h
[19] = target: Ephrin type-A receptor 8 (Homo sapiens, UniProt P29322); experiment: Inhibition of EPHA8 (unknown origin)
[20] = target: Tyrosine-protein kinase FRK (Homo sapiens, UniProt P42685); experiment: Inhibition of FRK (unknown origin)
[21] = Cmax in male rat at 45 mg/kg, po administered as single dose via gavage; type: ADME, organism-based; conditions: in vivo
[22] = Toxicity in wildtype mouse assessed as number of entries to center zone at 1200 ppm administered as rodent chow for 10 to 24 weeks by Open field test (reference value: 19 to 63); conditions: in vivo, po, time 10-24 weeks
[23] = Drug concentration in wildtype mouse brain at 1200 ppm administered as rodent chow for 10 to 24 weeks; type: ADME, tissue-based; conditions: in vivo, po, time 10-24 weeks, read-out: Ct
Method in brief: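 WT or 5xFAD mice were started at 1.5 months of age on PLX5622 formulated at 1200 ppm in AIN-76A chow, with control chow as comparison. Feeding ran for 10 or 24 weeks. Terminal plasma and brain drug levels were then measured. Groups were sex-balanced and compared by two-tailed independent t-test.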

[24] = target: Serine/threonine-protein kinase MRCK beta (Homo sapiens, UniProt Q9Y5S2); experiment: Inhibition of CDC42_BPB (unknown origin)
[25] = Effect on Rnf217 gene expression in wildtype mouse hippocampus assessed as percent change in Reads Per kilo base per Million mapped reads at 1200 ppm administered as rodent chow starting from 1.5 months and measured after 7 months by RNA-Seq analysis (reference value: 92.169 to 103.245 %); type: functional; conditions: route po, time 5.5 months, 4015 h
[26] = Toxicity in wildtype mouse assessed as proportion of time spent freezing at 1200 ppm administered as rodent chow for 10 to 24 weeks by […] (reference value: 0.10 to 0.53); conditions: in vivo, po, time 10-24 weeks
[27] = tested on: Mus musculus; experiment: Antialzheimer activity in 5XFAD mouse assessed as amyloidbeta38 level in detergent soluble thalamus fraction measured per microgram protein at 1200 ppm administered as rodent chow starting from 1.5 months and measured after 7 months by ELISA (reference value: 0 to 0.010 pg); type: functional; conditions: route po, time 5.5 months, 4015 h
Method in brief: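 PLX5622 at 1200 ppm in chow given to 5xFAD mice from 1.5 months to 4 or 7 months of age; cortex and thalamus homogenized in TPER (detergent-soluble), pellets re-homogenized in 70% formic acid and spun 100,000 g, 1 h, 4 °C (insoluble); protein by Bradford/Lowry; Aβ species measured by Meso Scale electrochemiluminescence immunoassay, normalized to protein; n = 7–8 per group at 7 months.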

[28] = tested on: Mus musculus; experiment: Antialzheimer activity in 5XFAD mouse assessed as number of Thio-S positive plaques per FOV in […] cortex at 1200 ppm administered as rodent chow starting from 1.5 months and measured after 7 months by Thio-S staining based confocal microscopic analysis (reference value: 52 to 140); type: functional; conditions: route po, time 5.5 months, 4015 h
[29] = target: Fibroblast growth factor receptor 4 (Homo sapiens, UniProt P22455); experiment: Inhibition of FGFR4 (unknown origin)
[30] = Effect on Ctsd gene expression in 5XFAD mouse thalamus at 1200 ppm administered as rodent chow starting from 1.5 months and measured after 7 months by RNA-Seq analysis (reference value: 209.488 to 301.760 RPKM); type: functional; conditions: route po, time 5.5 months, 4015 h
[31] = target: Protein kinase C epsilon type (Homo sapiens, UniProt Q02156); experiment: Inhibition of PRKCE (unknown origin)
[32] = target: Casein kinase I isoform alpha (Homo sapiens, UniProt P48729); experiment: Inhibition of CSNK1A1 (unknown origin)

Chain of Tyrosine-protein kinase FRK (P42685 whole entry): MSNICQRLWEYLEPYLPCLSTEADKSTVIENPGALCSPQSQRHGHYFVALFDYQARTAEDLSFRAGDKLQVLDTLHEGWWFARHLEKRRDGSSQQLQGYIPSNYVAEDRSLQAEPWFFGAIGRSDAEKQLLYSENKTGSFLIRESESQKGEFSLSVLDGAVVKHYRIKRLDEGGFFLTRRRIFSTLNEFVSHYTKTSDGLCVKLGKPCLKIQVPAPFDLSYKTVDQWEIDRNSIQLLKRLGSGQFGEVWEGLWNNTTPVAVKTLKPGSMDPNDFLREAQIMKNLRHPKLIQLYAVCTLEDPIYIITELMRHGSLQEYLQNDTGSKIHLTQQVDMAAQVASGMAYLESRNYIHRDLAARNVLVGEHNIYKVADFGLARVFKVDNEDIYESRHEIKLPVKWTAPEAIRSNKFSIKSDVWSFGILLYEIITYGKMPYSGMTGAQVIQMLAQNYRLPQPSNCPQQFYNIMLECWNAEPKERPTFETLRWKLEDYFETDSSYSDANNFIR
Chain of Receptor-type tyrosine-protein kinase FLT3 (P36888 whole entry): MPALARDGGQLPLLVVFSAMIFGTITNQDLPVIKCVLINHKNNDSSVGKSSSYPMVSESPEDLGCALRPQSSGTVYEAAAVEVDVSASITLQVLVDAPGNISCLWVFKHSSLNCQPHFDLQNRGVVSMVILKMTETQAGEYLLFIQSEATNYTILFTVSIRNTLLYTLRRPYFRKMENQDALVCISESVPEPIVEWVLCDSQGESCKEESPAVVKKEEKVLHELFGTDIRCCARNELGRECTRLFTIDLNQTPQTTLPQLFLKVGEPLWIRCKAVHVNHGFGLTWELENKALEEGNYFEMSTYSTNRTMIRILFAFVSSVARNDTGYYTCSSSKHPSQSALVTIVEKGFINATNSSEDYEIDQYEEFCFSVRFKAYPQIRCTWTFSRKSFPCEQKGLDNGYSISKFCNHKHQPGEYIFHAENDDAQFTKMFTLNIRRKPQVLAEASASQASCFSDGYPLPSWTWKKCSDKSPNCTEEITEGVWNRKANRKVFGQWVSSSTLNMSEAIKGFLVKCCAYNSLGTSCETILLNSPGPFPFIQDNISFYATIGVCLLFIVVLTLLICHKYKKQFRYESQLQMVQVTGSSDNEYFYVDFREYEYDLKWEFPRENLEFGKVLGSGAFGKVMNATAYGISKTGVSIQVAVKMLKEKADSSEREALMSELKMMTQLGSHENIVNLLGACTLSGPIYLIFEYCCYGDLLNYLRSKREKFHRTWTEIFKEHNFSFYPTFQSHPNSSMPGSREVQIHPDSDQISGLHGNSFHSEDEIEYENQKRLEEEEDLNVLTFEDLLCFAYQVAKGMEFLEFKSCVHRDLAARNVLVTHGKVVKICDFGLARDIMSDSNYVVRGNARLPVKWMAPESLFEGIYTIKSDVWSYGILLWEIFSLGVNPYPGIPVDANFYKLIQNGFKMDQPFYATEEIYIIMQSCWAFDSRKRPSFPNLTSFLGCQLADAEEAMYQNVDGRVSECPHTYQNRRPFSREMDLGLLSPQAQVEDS
Chain of Protein kinase C epsilon type (Q02156 whole entry, canonical isoform): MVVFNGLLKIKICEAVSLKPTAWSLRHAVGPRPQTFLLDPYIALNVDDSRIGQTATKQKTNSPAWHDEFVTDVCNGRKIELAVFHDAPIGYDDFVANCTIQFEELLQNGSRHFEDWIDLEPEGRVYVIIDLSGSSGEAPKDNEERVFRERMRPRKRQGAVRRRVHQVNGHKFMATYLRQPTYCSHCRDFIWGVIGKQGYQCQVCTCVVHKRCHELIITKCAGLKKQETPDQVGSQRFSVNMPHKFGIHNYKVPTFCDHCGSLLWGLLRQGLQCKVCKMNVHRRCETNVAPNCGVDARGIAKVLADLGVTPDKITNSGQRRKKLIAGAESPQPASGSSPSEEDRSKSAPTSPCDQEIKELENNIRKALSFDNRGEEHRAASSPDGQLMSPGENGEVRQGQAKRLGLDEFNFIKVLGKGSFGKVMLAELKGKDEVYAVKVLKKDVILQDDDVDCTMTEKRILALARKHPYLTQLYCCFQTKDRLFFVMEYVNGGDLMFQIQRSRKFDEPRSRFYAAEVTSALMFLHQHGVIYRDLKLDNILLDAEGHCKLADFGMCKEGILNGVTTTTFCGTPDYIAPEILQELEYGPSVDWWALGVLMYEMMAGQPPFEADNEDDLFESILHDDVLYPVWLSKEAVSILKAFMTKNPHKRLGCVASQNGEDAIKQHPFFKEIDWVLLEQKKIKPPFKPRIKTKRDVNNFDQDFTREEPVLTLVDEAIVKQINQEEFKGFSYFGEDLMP
Chain of Mitogen-activated protein kinase kinase kinase kinase 5 (Q9Y4K4 whole entry): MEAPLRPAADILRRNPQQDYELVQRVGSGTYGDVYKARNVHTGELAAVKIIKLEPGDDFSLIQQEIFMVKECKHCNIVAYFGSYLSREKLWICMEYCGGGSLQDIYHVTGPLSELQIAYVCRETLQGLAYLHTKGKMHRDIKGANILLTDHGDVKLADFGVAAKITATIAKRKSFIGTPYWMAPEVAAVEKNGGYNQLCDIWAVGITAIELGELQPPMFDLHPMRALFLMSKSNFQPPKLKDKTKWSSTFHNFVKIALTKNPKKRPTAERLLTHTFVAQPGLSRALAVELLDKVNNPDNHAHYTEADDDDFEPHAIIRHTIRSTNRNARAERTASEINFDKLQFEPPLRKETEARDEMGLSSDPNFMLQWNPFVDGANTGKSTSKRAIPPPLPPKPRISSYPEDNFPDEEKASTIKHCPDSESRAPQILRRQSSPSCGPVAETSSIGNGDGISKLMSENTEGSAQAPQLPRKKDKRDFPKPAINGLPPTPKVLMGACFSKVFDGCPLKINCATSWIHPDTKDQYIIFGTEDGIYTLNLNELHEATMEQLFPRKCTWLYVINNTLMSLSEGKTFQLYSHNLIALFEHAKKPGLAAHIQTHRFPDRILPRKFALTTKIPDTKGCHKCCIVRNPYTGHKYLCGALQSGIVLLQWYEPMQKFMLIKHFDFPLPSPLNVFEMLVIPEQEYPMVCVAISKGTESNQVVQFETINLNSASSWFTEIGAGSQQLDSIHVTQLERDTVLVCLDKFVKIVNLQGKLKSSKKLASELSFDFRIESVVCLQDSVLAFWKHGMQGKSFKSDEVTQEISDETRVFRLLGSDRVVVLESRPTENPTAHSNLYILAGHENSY
Chain of Fibroblast growth factor receptor 3 (P22607 whole entry): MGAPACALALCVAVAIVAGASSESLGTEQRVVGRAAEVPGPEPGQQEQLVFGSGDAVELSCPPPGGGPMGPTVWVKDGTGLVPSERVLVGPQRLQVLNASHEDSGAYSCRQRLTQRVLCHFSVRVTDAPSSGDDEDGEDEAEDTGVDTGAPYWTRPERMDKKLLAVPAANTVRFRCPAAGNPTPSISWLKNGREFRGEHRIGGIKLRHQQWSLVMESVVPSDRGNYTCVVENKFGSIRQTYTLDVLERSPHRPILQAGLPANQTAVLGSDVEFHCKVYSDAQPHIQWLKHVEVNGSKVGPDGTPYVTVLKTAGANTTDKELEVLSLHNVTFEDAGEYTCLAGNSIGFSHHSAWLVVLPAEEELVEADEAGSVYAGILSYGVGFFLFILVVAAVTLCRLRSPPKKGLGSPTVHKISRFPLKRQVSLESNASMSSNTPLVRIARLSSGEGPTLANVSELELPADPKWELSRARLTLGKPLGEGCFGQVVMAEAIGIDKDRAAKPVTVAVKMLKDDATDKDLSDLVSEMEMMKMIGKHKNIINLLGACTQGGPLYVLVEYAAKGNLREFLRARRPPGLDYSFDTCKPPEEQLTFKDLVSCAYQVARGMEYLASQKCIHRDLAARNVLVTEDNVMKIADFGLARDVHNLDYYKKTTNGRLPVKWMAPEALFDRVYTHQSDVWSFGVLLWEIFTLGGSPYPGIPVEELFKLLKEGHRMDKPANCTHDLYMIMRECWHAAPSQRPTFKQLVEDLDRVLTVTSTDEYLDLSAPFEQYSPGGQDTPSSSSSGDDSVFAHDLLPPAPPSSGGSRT
Chain of Proto-oncogene tyrosine-protein kinase receptor Ret (P07949 whole entry): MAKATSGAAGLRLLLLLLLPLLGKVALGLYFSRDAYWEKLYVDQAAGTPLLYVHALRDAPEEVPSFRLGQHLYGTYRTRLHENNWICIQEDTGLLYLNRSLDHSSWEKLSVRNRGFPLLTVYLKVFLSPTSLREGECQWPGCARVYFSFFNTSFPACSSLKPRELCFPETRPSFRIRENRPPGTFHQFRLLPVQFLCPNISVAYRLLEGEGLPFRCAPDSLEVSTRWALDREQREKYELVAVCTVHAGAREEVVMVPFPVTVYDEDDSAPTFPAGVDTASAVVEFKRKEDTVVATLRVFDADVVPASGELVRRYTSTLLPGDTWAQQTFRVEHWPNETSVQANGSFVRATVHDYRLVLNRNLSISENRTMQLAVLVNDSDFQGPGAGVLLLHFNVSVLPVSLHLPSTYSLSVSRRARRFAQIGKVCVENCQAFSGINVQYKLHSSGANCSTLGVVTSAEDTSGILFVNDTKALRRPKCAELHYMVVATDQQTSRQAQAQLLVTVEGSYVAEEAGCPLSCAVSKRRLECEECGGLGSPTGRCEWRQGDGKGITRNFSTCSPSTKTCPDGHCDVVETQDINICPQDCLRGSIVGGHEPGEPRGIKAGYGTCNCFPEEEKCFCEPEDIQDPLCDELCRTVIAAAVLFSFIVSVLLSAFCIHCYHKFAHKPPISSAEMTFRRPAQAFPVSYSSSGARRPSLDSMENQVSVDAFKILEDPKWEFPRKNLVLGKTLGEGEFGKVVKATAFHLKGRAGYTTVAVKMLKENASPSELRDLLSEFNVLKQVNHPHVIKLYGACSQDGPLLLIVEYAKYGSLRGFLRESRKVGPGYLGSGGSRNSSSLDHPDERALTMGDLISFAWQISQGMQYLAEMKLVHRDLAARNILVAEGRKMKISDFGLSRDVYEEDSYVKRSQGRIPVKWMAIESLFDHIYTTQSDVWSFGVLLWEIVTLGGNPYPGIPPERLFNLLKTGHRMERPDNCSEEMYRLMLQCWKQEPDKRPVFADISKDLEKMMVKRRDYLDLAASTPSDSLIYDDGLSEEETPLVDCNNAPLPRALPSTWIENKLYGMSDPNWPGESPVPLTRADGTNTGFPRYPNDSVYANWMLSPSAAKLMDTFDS

Compound `FC(F)(F)c1ccc(CNc2ccc(Cc3c[nH]c4ncc(Cl)cc34)cn2)cn1` [PEXIDARTINIB] has an Activity [1] of 34.

`COc1ncc(F)cc1CNc1ccc(Cc2c[nH]c3ncc(C)cc23)c(F)n1` [PLX-5622] showed a pIC50 [2] of less than 6.00, an AUC at 336 h [3] of 104 µg·h/mL and an Activity [4] of 7.565%. For the same compound, the Activity [5] was “Active”, the Activity [6] was 0.175 and the pIC50 [7] was less than 6.00. For the same compound, the pIC50 [8] was less than 6.00, the pIC50 [9] was less than 6.00 and the Time [10] was 12.7 s. The pIC50 [11] was less than 6.00, the Activity [12] was 13 and the AUC(0-inf) [13] was 96.5 µg·h/mL. It also gave an Activity [14] of 0 RPKM, an Activity [15] of 0.055 RPKM and a pIC50 [16] of 6.41. For the same compound, the Activity [17] was 3.32%, the Activity [18] was 91.327% and the pIC50 [19] was less than 6.00. For the same compound, the pIC50 [20] was less than 6.00, the Cmax [21] was 12000 ng/mL and the Activity [22] was 14. For the same compound, the concentration [23] was 3.35 µM, the pIC50 [24] was less than 6.00 and the Activity [25] was 69.868%. It also gave an Activity [26] of 0.13, an Activity [27] of 0 pg and an Activity [28] of 17. For the same compound, the pIC50 [29] was less than 6.00, the Activity [30] was 111.226 RPKM and the pIC50 [31] was less than 6.00. For the same compound, the pIC50 [32] was less than 6.00.

From ChEMBL document CHEMBL5649170, “Sustained microglial depletion with CSF1R inhibitor impairs parenchymal plaque development in an Alzheimer's disease model” (Nat Commun, 2019)
